ChEMBL document CHEMBL1146308 (Bioorg Med Chem, 2007)
Activity calls are given as the source filed them. The rule behind the calls is not given here.

Legend:
Acetylcholinesterase = molecular target: T1, Acetylcholinesterase (Rattus norvegicus, UniProt P37136); assay: Inhibition of AChE in rat cortex […]
T1 sequence (P37136 whole entry): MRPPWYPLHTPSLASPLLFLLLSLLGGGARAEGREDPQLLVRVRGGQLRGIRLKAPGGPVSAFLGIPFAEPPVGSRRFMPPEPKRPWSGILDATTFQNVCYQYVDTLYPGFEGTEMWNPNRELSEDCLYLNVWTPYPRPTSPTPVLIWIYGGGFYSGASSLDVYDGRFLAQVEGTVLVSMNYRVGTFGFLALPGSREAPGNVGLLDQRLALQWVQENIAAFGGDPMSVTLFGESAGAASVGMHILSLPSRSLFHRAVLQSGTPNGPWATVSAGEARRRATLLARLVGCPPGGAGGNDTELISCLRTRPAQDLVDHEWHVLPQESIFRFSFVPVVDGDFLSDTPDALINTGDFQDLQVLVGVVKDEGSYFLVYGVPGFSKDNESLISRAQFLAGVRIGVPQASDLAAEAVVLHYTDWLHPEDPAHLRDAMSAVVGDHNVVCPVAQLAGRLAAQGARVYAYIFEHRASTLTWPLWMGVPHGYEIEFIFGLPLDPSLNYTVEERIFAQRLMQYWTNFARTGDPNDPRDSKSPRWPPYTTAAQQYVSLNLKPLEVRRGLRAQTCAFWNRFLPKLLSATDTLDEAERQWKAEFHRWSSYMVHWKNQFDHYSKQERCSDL

Rattus norvegicus = species: Rattus norvegicus; assay: Selectivity ratio of IC50 for rat BuChE to rat IC50 for AchE
Procedure, shortened: (§1)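 Modified Ellman colorimetric cholinesterase assay. The AChE source was rat cortex homogenate and the BuChE source was rat serum. Inhibition was measured against each enzyme, and selectivity was taken as the BuChE IC50 over the AChE IC50.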

Butyrylcholinesterase = Butyrylcholinesterase (Rattus norvegicus, UniProt Q9JKC1); assay: Inhibition of BuChE in rat serum; type: cell-free; procedure, shortened: as §1
Butyrylcholinesterase, sequence (Q9JKC1 whole entry): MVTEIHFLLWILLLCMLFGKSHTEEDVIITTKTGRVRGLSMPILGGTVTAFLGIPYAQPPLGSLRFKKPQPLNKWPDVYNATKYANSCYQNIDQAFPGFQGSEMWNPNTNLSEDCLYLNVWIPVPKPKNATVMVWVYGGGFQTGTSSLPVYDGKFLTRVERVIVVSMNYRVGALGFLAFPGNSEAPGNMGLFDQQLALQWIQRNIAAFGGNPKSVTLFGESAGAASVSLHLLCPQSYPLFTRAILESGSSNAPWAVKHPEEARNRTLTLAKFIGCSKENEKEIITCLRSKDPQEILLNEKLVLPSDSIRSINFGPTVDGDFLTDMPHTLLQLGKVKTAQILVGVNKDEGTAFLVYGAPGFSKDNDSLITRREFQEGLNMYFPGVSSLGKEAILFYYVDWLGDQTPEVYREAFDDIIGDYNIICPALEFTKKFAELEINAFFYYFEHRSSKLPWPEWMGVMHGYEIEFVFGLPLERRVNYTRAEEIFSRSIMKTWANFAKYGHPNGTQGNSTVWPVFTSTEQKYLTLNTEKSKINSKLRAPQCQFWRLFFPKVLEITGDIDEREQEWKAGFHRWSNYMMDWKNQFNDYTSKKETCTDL

Mus musculus = species: Mus musculus; assay: Neuroprotection against scopolamine-induced spartial performance deficits in mouse by water maze test; type: functional, organism-based
PC-12 [1] = assay: Reduction of amyloid beta peptide-induced cytotoxicity in PC12 cells; type: functional, cell-based; conditions: Rattus norvegicus
PC-12 [2] = assay: Inhibition of amyloid beta peptide-induced redox disequilibrium assessed as increase in GSHPx activity in PC12 cells; type: functional, cell-based; conditions: Rattus norvegicus
PC-12 [3] = assay: Inhibition of amyloid beta peptide-induced redox disequilibrium assessed as decrease in SOD activity in PC12 cells; type: functional, cell-based; conditions: Rattus norvegicus
PC-12 [4] = assay: Inhibition of amyloid beta peptide-induced redox disequilibrium assessed as decrease in MDA level in PC12 cells; type: functional, cell-based; conditions: Rattus norvegicus
PC-12 [5] = assay: Inhibition of staurosporine-induced apoptosis in PC12 cells; type: functional, cell-based; conditions: Rattus norvegicus

Structure (SMILES) | IC50 (Acetylcholinesterase) | Ratio IC50 (Rattus norvegicus) | other results
CC1=C[C@H]2Cc3[nH]c(=O)ccc3[C@@]3(C1)[C@@H]2CCCN3CCCN(C)CCCCCCCCN(C)CCCN1CCC[C@@H]2[C@H]3C=C(C)C[C@]21c1ccc(=O)[nH]c1C3 | 40.6 nM |  | 
CC1=C[C@H]2Cc3[nH]c(=O)ccc3[C@@]3(C1)[C@@H]2CCCN3CCCN1CCCN(CCCN2CCC[C@@H]3[C@H]4C=C(C)C[C@]32c2ccc(=O)[nH]c2C4)CC1 | 332 nM |  | 
CC1=C[C@H]2Cc3[nH]c(=O)ccc3[C@@]3(C1)[C@@H]2CCCN3C(=O)CN(C)CCCCCCCCCCCCN(C)Cc1ccc(F)cc1 | 309 nM |  | 
CC1=C[C@H]2Cc3[nH]c(=O)ccc3[C@@]3(C1)[C@@H]2CCCN3C(=O)CN1CCCN(CC(=O)N2CCC[C@@H]3[C@H]4C=C(C)C[C@]32c2ccc(=O)[nH]c2C4)CC1 | 204 nM | 838 | 
CC1=C[C@H]2Cc3[nH]c(=O)ccc3[C@@]3(C1)[C@@H]2CCCN3CCN1CCCN(CCN2CCC[C@@H]3[C@H]4C=C(C)C[C@]32c2ccc(=O)[nH]c2C4)CC1 |  | 573 | 
CC1=C[C@H]2Cc3[nH]c(=O)ccc3[C@@]3(C1)[C@@H]2CCCN3C(=O)CN(C)CCCCCCCCCCN(C)Cc1cccc2ccccc12 | 121 nM |  | 
CC1=C[C@H]2Cc3[nH]c(=O)ccc3[C@@]3(C1)[C@@H]2CCCN3CCN(CCN1CCC[C@@H]2[C@H]3C=C(C)C[C@]21c1ccc(=O)[nH]c1C3)C1CC1 | 695 nM |  | 
CC1=C[C@H]2Cc3[nH]c(=O)ccc3[C@@]3(C1)[C@@H]2CCCN3C(=O)CN(C)CCCCCCCCCCCCN(C)CC(=O)N1CCC[C@@H]2[C@H]3C=C(C)C[C@]21c1ccc(=O)[nH]c1C3 | 53.4 nM |  | 
CC1=C[C@H]2Cc3[nH]c(=O)ccc3[C@@]3(C1)[C@@H]2CCCN3C(=O)CN(C)CCCCCCCCCCN(C)Cc1ccncc1 | 50 nM |  | 
CC1=C[C@H]2Cc3[nH]c(=O)ccc3[C@@]3(C1)[C@@H]2CCCN3C(=O)CN(C)CCCCCCN(C)Cc1cccc2ccccc12 | 124 nM |  | 
CCCN(CC(=O)N1CCC[C@@H]2[C@H]3C=C(C)C[C@]21c1ccc(=O)[nH]c1C3)CC(=O)n1c2c(ccc1=O)[C@@]13CC(C)=C[C@@H](C2)[C@H]1CCCN3 | 157 nM |  | 
CC1=C[C@H]2Cc3[nH]c(=O)ccc3[C@@]3(C1)[C@@H]2CCCN3CCN(C)CCCCCCCCN(C)CCN1CCC[C@@H]2[C@H]3C=C(C)C[C@]21c1ccc(=O)[nH]c1C3 | 20.1 nM |  | 
CC1=C[C@H]2Cc3[nH]c(=O)ccc3[C@]3(C1)NCCC[C@H]23 |  | 12 | 
CC1=C[C@H]2Cc3[nH]c(=O)ccc3[C@@]3(C1)[C@@H]2CCCN3C(=O)CN(C)CCCCCCCCN(C)Cc1ccccn1 | 41.2 nM |  | 
COc1ccccc1CN(C)CCCCCCCCCCCCN(C)CC(=O)N1CCC[C@@H]2[C@H]3C=C(C)C[C@]21c1ccc(=O)[nH]c1C3 | 62.2 nM |  | 
CC1=C[C@H]2Cc3[nH]c(=O)ccc3[C@@]3(C1)[C@@H]2CCCN3C(=O)CCN(C)CCCCCCCCCCCCN(C)CCC(=O)N1CCC[C@@H]2[C@H]3C=C(C)C[C@]21c1ccc(=O)[nH]c1C3 | 23.1 nM | 3830 | IC50 (Butyrylcholinesterase): 88400 nM
CC1=C[C@H]2Cc3[nH]c(=O)ccc3[C@@]3(C1)[C@@H]2CCCN3C(=O)CN(C)CCCCCCCCCCCCN(C)Cc1ccccn1 | 65.8 nM |  | 
CC1=C[C@H]2Cc3[nH]c(=O)ccc3[C@@]3(C1)[C@@H]2CCCN3C(=O)CN(C)CCCN(C)CC(=O)N1CCC[C@@H]2[C@H]3C=C(C)C[C@]21c1ccc(=O)[nH]c1C3 | 471 nM | 127 | IC50 (Butyrylcholinesterase): 60000 nM
CC1=C[C@H]2Cc3[nH]c(=O)ccc3[C@@]3(C1)[C@@H]2CCCN3C(=O)CCN1CCCN(CCC(=O)N2CCC[C@@H]3[C@H]4C=C(C)C[C@]32c2ccc(=O)[nH]c2C4)CC1 | 179 nM |  | 
CC1=C[C@H]2Cc3[nH]c(=O)ccc3[C@@]3(C1)[C@@H]2CCCN3C(=O)CN(CC(=O)N1CCC[C@@H]2[C@H]3C=C(C)C[C@]21c1ccc(=O)[nH]c1C3)C1CC1 | 1000 nM |  | 
CC1=C[C@H]2Cc3[nH]c(=O)ccc3[C@@]3(C1)[C@@H]2CCCN3CCCN1CCN(CCCN2CCC[C@@H]3[C@H]4C=C(C)C[C@]32c2ccc(=O)[nH]c2C4)CC1 | 202 nM |  | 

Structure (SMILES) | IC50 (Acetylcholinesterase) | Ratio IC50 (Rattus norvegicus) | other results
CC1=C[C@H]2Cc3[nH]c(=O)ccc3[C@@]3(C1)[C@@H]2CCCN3CCCN(C)CCCCCCN(C)CCCN1CCC[C@@H]2[C@H]3C=C(C)C[C@]21c1ccc(=O)[nH]c1C3 | 33.6 nM |  | 
CC1=C[C@H]2Cc3[nH]c(=O)ccc3[C@@]3(C1)[C@@H]2CCCN3C(=O)CCN(C)CCCCCCCCCCN(C)CCC(=O)N1CCC[C@@H]2[C@H]3C=C(C)C[C@]21c1ccc(=O)[nH]c1C3 | 11.8 nM | 5510 | Activity (Mus musculus): Active; IC50 (Butyrylcholinesterase): 65000 nM; Activity (PC-12 [1]): Active; Activity (PC-12 [2]): Active; Activity (PC-12 [3]): Active; Activity (PC-12 [4]): Active; Activity (PC-12 [5]): Active
CC1=C[C@H]2Cc3[nH]c(=O)ccc3[C@@]3(C1)[C@@H]2CCCN3C(=O)CN(C)CCN(C)CC(=O)N1CCC[C@@H]2[C@H]3C=C(C)C[C@]21c1ccc(=O)[nH]c1C3 | 1020 nM |  | 
COc1ccccc1CN(C)CCCCCCCCCCN(C)CC(=O)N1CCC[C@@H]2[C@H]3C=C(C)C[C@]21c1ccc(=O)[nH]c1C3 | 21.1 nM | 410 | IC50 (Butyrylcholinesterase): 8650 nM
CC1=C[C@H]2Cc3[nH]c(=O)ccc3[C@@]3(C1)[C@@H]2CCCN3CCN1CCN(CN2CCC[C@@H]3[C@H]4C=C(C)C[C@]32c2ccc(=O)[nH]c2C4)CC1 | 407 nM | 472 | IC50 (Butyrylcholinesterase): 192000 nM
CC1=C[C@H]2Cc3[nH]c(=O)ccc3[C@@]3(C1)[C@@H]2CCCN3C(=O)CN(C)CCCCCCCCN(C)Cc1ccc(F)cc1 | 56.5 nM |  | 
CC1=C[C@H]2Cc3[nH]c(=O)ccc3[C@@]3(C1)[C@@H]2CCCN3C(=O)CCN(C)CCCCCCN(C)CCC(=O)N1CCC[C@@H]2[C@H]3C=C(C)C[C@]21c1ccc(=O)[nH]c1C3 | 35.9 nM | 1890 | IC50 (Butyrylcholinesterase): 67900 nM
CC1=C[C@H]2Cc3[nH]c(=O)ccc3[C@@]3(C1)[C@@H]2CCCN3CCN(C)CCCN(C)CCN1CCC[C@@H]2[C@H]3C=C(C)C[C@]21c1ccc(=O)[nH]c1C3 | 416 nM |  | 
CC1=C[C@H]2Cc3[nH]c(=O)ccc3[C@@]3(C1)[C@@H]2CCCN3C(=O)CN(C)CCCCCCN(C)CC(=O)N1CCC[C@@H]2[C@H]3C=C(C)C[C@]21c1ccc(=O)[nH]c1C3 | 76.2 nM | 846 | IC50 (Butyrylcholinesterase): 64500 nM
CC1=C[C@H]2Cc3[nH]c(=O)ccc3[C@@]3(C1)[C@@H]2CCCN3C(=O)CCN1CCN(CCC(=O)N2CCC[C@@H]3[C@H]4C=C(C)C[C@]32c2ccc(=O)[nH]c2C4)CC1 | 170 nM |  | 
CC1=C[C@H]2Cc3[nH]c(=O)ccc3[C@@]3(C1)[C@@H]2CCCN3C(=O)CN(C)CCCCCCCCN(C)CC(=O)N1CCC[C@@H]2[C@H]3C=C(C)C[C@]21c1ccc(=O)[nH]c1C3 | 50.8 nM | 1290 | IC50 (Butyrylcholinesterase): 65400 nM
CCCN(CCN1CCC[C@@H]2[C@H]3C=C(C)C[C@]21c1ccc(=O)[nH]c1C3)CCN1CCC[C@@H]2[C@H]3C=C(C)C[C@]21c1ccc(=O)[nH]c1C3 | 1010 nM |  | 
CC1=C[C@H]2Cc3[nH]c(=O)ccc3[C@@]3(C1)[C@@H]2CCCN3C(=O)CN1CCN(CC(=O)N2CCC[C@@H]3[C@H]4C=C(C)C[C@]32c2ccc(=O)[nH]c2C4)CC1 |  | > 157 | 
CC1=C[C@H]2Cc3[nH]c(=O)ccc3[C@@]3(C1)[C@@H]2CCCN3C(=O)CN(C)CCCCCCCCCCN(C)Cc1ccc(F)cc1 | 52 nM | 67 | IC50 (Butyrylcholinesterase): 3480 nM
CC1=C[C@H]2Cc3[nH]c(=O)ccc3[C@@]3(C1)[C@@H]2CCCN3C(=O)CN(C)CCCCCCCCCCN(C)Cc1ccccn1 | 42 nM |  | 
CC1=C[C@H]2Cc3[nH]c(=O)ccc3[C@@]3(C1)[C@@H]2CCCN3C(=O)CN(C)CCCCCCCCCCN(C)Cc1cccnc1 |  |  | IC50 (Butyrylcholinesterase): 12900 nM
CC1=C[C@H]2Cc3[nH]c(=O)ccc3[C@@]3(C1)[C@@H]2CCCN3CCCN(C)CCCCCCCCCCN(C)CCCN1CCC[C@@H]2[C@H]3C=C(C)C[C@]21c1ccc(=O)[nH]c1C3 | 26.2 nM |  | 
CC1=C[C@H]2Cc3[nH]c(=O)ccc3[C@@]3(C1)[C@@H]2CCCN3CCN(C)CCCCCCN(C)CCN1CCC[C@@H]2[C@H]3C=C(C)C[C@]21c1ccc(=O)[nH]c1C3 | 78.4 nM |  | 
CC1=C[C@H]2Cc3[nH]c(=O)ccc3[C@@]3(C1)[C@@H]2CCCN3C(=O)CCN(C)CCCCCCCCN(C)CCC(=O)N1CCC[C@@H]2[C@H]3C=C(C)C[C@]21c1ccc(=O)[nH]c1C3 | 18.5 nM | 3400 | IC50 (Butyrylcholinesterase): 63000 nM
CC1=C[C@H]2Cc3[nH]c(=O)ccc3[C@@]3(C1)[C@@H]2CCCN3CCN(C)CCN(C)CCN1CCC[C@@H]2[C@H]3C=C(C)C[C@]21c1ccc(=O)[nH]c1C3 | 3480 nM |  | 
